Reference: ChEMBL document CHEMBL1811874, “The effect of sulfonate leaving groups on the hypoxia-selective toxicity of nitro analogs of the duocarmycins” (Bioorg Med Chem, 2011)
Converted amounts (≈) assume the structure as drawn.

Legend:
SK-OV-3 [1] = assay: Cytotoxicity against human SKOV3 cells assessed as reduction of cell density incubated for 4 hrs in hypoxic (anoxic) condition measured 5 days post dose by SRB assay; assay type: functional, cell-based
Summary of the method: (§1)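 Log-phase monolayers given a 4 h drug exposure under aerobic (20% O₂) or anoxic (<20 ppm O₂) conditions. Cells were then stained with sulforhodamine B 5 days later. IC50 was interpolated as the concentration that cut cell density to 50% of same-plate controls. Values are means of two to seven experiments.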

SK-OV-3 [2] = assay: Cytotoxicity against human SKOV3 cells assessed as reduction of cell density incubated for 4 hrs in oxic (aerobic) condition measured 5 days post dose by SRB assay; assay type: functional, cell-based; summary of the method: as §1
[3] = Solubility in alphaMEM culture medium containing 5% FCS at 22 degC; assay type: physicochemical
Summary of the method: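 Solubility was measured in αMEM with 5% FCS, equilibrated with 5% CO₂/air, at 22 °C.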

SK-OV-3 [4] = assay: Hypoxic cytotoxicity ratio, ratio of IC50 for human SKOV3 cells in oxic (aerobic) condition to IC50 for human SKOV3 cells in hypoxic (anoxic) conditions; assay type: functional
Summary of the method: (§2)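 HCR was calculated as IC50(oxic)/IC50(hypoxic) after 4 h drug exposure at 20% O₂ or <20 ppm O₂, with SRB read-out 5 days later.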

A549 = assay: Cytotoxicity against human A549 cells after 24 hrs; assay type: functional, cell-based; conditions: A549, 24 h
HT-29 [5] = assay: Cytotoxicity against human HT-29 cells assessed as reduction of cell density incubated for 4 hrs in oxic (aerobic) condition measured 5 days post dose by SRB assay; assay type: functional, cell-based; summary of the method: as §1
HT-29 [6] = assay: Hypoxic cytotoxicity ratio, ratio of IC50 for human HT-29 cells in oxic (aerobic) condition to IC50 for human HT-29 cells in hypoxic (anoxic) conditions; assay type: functional; summary of the method: as §2
HT-29 [7] = assay: Cytotoxicity against human HT-29 cells assessed as reduction of cell density incubated for 4 hrs in hypoxic (anoxic) condition measured 5 days post dose by SRB assay; assay type: functional, cell-based; summary of the method: as §1

| solubility [3] | Structure (SMILES) | IC50 (SK-OV-3 [1]) | IC50 (SK-OV-3 [2]) | Ratio IC50 (SK-OV-3 [4]) | IC50 (A549) | IC50 (HT-29 [5]) | Ratio IC50 (HT-29 [6]) | IC50 (HT-29 [7]) |
| --- | --- | --- | --- | --- | --- | --- | --- | --- |
| 37 µM (≈ 22 µg/mL) | COc1cc2cc(C(=O)N3CC(COS(=O)(=O)C4CCCCC4)c4c3cc(N)c3ccccc43)[nH]c2c(OC)c1OC (stereo unspecified) | 6.5 nM | 4.9 nM | 1 |  |  |  |  |
|  | CN(C)CCOc1ccc2[nH]c(C(=O)N3C[C@@H](CCl)c4c3cc(O)c3ccccc43)cc2c1 |  |  |  | 0.026 nM |  |  |  |
| 13 µM (≈ 6.06 µg/mL) | O=C(c1cc2cc(OCCO)ccc2[nH]1)N1CC(CCl)c2c1cc([N+](=O)[O-])c1ccccc21 (stereo unspecified) | 3300 nM | 9300 nM | 3.8 |  | 6600 nM | 1.1 | 5700 nM |
| 9 µM (≈ 3.95 µg/mL) | COc1ccc(/C=C/C(=O)N2CC(CCl)c3c2cc([N+](=O)[O-])c2ccccc32)cc1O (stereo unspecified) | 400 nM | 890 nM | 3.3 |  | 1700 nM | 4.5 | 590 nM |

| Structure (SMILES) | solubility [3] | IC50 (SK-OV-3 [1]) | IC50 (SK-OV-3 [2]) | Ratio IC50 (SK-OV-3 [4]) | IC50 (A549) | IC50 (HT-29 [5]) | Ratio IC50 (HT-29 [6]) | IC50 (HT-29 [7]) |
| --- | --- | --- | --- | --- | --- | --- | --- | --- |
| COc1ccc2[nH]c(C(=O)N3CC(CCl)c4c3cc([N+](=O)[O-])c3ccccc43)cc2c1 (stereo unspecified) | 38 µM (≈ 16.6 µg/mL) | 1540 nM | 4800 nM | 3.1 |  | 9700 nM | 7.4 | 1300 nM |
